Legend:
[1] = target: T1, MRGPRX2 (Homo sapiens, UniProt Q96LB1); experiment: TANGO β-arrestin recruitment assay, MRGPRX2; assay type: cell-based; conditions: NCC-1 screen, confirmed in concentration-response studies
T1 sequence (Q96LB1 1-330): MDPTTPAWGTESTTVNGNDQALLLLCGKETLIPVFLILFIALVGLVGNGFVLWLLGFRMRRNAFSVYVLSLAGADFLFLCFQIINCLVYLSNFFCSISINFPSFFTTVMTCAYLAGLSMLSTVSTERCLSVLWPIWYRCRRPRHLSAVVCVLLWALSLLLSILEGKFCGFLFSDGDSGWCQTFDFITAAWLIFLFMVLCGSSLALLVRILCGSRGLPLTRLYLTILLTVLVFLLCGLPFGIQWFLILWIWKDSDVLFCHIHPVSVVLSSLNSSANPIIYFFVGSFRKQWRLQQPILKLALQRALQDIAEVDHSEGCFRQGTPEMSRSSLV

[2] = target: T2, MRGPRX1 (Homo sapiens, UniProt Q96LB2); experiment: calcium mobilization assay, stable MRGPRX1 cell line; assay type: cell-based; conditions: MRGPRX1-expressing stable cells
Procedure, shortened: (§1)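 Tetracycline-inducible Flp-In T-Rex HEK-T lines carried FLAG-tagged receptor in pcDNA5/FRT/TO and were kept with 15 μg/ml blasticidin and 100 μg/ml hygromycin B. Expression was induced with 1ug/ml tetracycline for 24 h. The calcium assay used 15,000 cells/well and FLIPR Calcium 4 dye (45 min 37°C, 15 min RT), with 16-point 3-fold dilutions at final 10 μM–0.003 nM. Fluorescence was read for 10 s baseline plus 120 s.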

[3] = target: NTSR2 neurotensin receptor (Homo sapiens, UniProt O95665); experiment: TANGO β-arrestin recruitment assay, NTSR2; assay type: cell-based; conditions: for agonist activity at NTSR2 neurotensin receptors: TANGO, agonist mode
[4] = tested on: 91 orphan and poorly annotated GPCRs; experiment: TANGO screen of the NCC-1 library; assay type: cell-based, human
[5] = target: MRGPRX4 orphan GPCR (Homo sapiens, UniProt Q96LA9); experiment: TANGO β-arrestin recruitment assay, MRGPRX4; assay type: cell-based; conditions: initial NCC-1 screen
[6] = target: T3, MRGPRX4 (Homo sapiens, UniProt Q96LA9); experiment: cAMP; assay type: cell-based; conditions: Gs assay, HEK293T cells
[7] = target: T2, MRGPRX1; experiment: cAMP; assay type: cell-based; conditions: Gs assay, HEK293T cells
[8] = target: T1, MRGPRX2; experiment: cAMP; assay type: cell-based; conditions: Gs assay, HEK293T cells
[9] = target: MRGPRX3 (Homo sapiens, UniProt Q96LB0); experiment: cAMP; assay type: cell-based; conditions: Gs assay, HEK293T cells
[10] = target: T3, MRGPRX4; experiment: cAMP; assay type: cell-based; conditions: Gi assay, MRGPRX4-expressing cells
[11] = target: T3, MRGPRX4; experiment: calcium mobilization assay, stable MRGPRX4 cell line; assay type: cell-based; conditions: MRGPRX4-expressing stable cells
Procedure, shortened: as §1

[12] = target: SSTR3 somatostatin receptor (Homo sapiens, UniProt P32745); experiment: PRESTO-TANGO / TANGO β-arrestin recruitment assay, SSTR3; assay type: cell-based
[13] = target: MLNR motilin receptor TANGO construct; experiment: TANGO
[14] = target: T1, MRGPRX2; experiment: PI hydrolysis assay, MRGPRX2; assay type: cell-based
Procedure, shortened: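 HEK-293T cells were transiently transfected with 10 μg receptor DNA per 15 cm dish and seeded the next day on poly-L-lysine in 1% dialyzed FBS. They were labelled 16 h with 1 μCi/well ³H-inositol in inositol-free DMEM. Concentration series were applied in quadruplicate in HBSS/24 mM NaHCO₃/11 mM glucose/15 mM LiCl, pH 7.4, for 1 h at 37°C. Cells were lysed with 50 mM formic acid, and extracts were counted by SPA beads.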

[15] = target: T4, HTR1A serotonin receptor (Homo sapiens, UniProt P08908); experiment: TANGO assay in antagonist mode, HTR1A; assay type: cell-based; conditions: 1 μM clozapine
T4 sequence (P08908 1-422): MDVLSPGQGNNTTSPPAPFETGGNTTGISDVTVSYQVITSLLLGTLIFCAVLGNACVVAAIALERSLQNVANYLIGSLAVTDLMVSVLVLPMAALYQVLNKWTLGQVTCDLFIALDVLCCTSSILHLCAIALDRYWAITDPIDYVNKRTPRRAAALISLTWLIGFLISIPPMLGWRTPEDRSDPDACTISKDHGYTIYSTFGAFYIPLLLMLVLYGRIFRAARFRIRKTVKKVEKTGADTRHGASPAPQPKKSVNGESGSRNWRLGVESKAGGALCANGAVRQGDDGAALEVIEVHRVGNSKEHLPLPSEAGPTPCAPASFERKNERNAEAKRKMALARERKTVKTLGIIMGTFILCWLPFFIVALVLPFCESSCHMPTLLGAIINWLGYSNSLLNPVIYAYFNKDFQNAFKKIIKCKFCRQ

[16] = target: HTR1D serotonin receptor (Homo sapiens, UniProt P28221); experiment: TANGO assay in antagonist mode, HTR1D; assay type: cell-based; conditions: 1 μM clozapine
[17] = target: T5, DRD4 dopamine receptor (Homo sapiens, UniProt P21917); experiment: TANGO β-arrestin recruitment assay, DRD4; assay type: cell-based; conditions: PRESTO-TANGO screen and concentration-response (Fig. 4b)
T5 sequence (P21917 1-419): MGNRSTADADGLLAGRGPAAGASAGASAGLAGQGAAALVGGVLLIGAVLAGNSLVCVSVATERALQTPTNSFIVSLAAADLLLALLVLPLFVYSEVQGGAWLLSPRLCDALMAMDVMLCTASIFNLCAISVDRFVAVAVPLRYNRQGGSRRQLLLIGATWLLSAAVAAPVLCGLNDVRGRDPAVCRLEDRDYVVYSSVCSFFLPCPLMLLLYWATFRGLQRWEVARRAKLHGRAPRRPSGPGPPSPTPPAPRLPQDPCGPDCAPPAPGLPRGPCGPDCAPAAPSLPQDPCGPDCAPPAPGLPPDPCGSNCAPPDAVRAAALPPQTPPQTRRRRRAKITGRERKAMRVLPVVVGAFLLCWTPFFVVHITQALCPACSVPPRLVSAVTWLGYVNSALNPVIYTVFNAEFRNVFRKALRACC

[18] = tested on: 133 non-orphan, non-olfactory GPCR targets; experiment: PRESTO-TANGO parallel GPCR-ome screening β-arrestin recruitment assay; assay type: cell-based, human; conditions: of 133 non-orphan
[19] = target: DRD5 dopamine receptor (Homo sapiens, UniProt P21918); experiment: TANGO β-arrestin recruitment assay, DRD5; assay type: cell-based; conditions: PRESTO-TANGO screen and concentration-response (Fig. 4c)
[20] = target: T6, CX3CR1 chemokine receptor (Homo sapiens, UniProt P49238); experiment: TANGO β-arrestin recruitment assay, CX3CR1; assay type: cell-based; conditions: n = 4
T6 sequence (P49238 1-355): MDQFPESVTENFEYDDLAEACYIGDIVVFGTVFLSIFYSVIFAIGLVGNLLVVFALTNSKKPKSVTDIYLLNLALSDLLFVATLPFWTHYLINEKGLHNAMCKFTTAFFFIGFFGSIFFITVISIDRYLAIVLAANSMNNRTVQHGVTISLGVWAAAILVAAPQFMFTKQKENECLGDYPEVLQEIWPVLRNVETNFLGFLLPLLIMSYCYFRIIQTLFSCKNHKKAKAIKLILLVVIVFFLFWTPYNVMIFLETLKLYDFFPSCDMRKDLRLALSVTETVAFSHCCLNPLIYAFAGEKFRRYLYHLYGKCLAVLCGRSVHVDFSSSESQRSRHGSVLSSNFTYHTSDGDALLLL

T3 sequence (Q96LA9 whole entry): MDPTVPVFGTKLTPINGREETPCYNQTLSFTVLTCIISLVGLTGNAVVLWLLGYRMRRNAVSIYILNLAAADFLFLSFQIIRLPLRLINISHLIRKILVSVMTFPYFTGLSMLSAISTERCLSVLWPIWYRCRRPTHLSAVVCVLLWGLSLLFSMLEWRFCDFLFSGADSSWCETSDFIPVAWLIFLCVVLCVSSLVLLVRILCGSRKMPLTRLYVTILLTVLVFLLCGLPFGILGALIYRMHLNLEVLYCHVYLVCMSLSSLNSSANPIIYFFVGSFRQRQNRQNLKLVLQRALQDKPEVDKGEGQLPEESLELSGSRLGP
Sequence of NTSR2 neurotensin receptor (O95665 whole entry): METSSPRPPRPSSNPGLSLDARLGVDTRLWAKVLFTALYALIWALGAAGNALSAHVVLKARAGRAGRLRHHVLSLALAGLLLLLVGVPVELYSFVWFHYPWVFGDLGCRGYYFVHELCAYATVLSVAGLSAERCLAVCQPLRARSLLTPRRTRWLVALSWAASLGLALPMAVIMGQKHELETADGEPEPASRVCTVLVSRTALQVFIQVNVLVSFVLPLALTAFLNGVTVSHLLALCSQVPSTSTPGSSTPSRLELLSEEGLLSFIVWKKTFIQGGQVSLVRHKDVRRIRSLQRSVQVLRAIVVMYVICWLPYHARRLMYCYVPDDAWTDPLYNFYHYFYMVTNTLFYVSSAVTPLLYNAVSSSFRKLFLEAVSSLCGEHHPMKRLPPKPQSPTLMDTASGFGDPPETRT
Sequence of SSTR3 somatostatin receptor (P32745 whole entry): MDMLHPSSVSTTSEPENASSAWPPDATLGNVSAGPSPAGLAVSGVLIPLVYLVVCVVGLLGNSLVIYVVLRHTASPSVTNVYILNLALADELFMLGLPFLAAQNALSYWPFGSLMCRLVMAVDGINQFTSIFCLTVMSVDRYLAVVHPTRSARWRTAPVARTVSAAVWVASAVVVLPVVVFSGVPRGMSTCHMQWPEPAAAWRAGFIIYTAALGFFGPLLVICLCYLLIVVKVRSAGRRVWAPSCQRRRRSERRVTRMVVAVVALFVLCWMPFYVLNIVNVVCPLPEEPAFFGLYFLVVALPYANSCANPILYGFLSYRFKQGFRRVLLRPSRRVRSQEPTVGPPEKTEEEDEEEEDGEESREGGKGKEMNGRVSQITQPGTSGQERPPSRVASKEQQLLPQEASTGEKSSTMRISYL
T2 sequence (Q96LB2 whole entry): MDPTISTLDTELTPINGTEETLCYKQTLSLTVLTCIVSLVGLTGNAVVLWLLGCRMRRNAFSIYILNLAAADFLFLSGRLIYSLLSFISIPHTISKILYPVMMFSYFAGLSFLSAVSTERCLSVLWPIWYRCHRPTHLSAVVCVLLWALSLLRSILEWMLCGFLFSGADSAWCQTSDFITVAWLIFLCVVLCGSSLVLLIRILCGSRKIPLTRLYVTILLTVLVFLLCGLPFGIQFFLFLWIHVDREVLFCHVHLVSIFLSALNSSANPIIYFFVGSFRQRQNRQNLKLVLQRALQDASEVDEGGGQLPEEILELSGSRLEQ
Sequence of DRD5 dopamine receptor (P21918 whole entry): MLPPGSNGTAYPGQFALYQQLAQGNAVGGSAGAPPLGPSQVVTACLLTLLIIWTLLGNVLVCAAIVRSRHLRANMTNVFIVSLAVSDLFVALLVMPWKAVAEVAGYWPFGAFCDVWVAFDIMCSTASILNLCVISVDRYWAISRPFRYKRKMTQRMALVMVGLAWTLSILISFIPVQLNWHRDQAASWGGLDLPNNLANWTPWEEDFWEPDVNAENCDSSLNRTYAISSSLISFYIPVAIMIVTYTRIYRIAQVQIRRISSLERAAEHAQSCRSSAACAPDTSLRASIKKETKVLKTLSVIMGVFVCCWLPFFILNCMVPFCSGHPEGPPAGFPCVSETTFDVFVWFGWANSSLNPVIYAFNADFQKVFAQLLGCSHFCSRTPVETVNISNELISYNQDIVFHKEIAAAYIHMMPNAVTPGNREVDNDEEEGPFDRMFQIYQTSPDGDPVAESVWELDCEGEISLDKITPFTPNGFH
Sequence of HTR1D serotonin receptor (P28221 whole entry): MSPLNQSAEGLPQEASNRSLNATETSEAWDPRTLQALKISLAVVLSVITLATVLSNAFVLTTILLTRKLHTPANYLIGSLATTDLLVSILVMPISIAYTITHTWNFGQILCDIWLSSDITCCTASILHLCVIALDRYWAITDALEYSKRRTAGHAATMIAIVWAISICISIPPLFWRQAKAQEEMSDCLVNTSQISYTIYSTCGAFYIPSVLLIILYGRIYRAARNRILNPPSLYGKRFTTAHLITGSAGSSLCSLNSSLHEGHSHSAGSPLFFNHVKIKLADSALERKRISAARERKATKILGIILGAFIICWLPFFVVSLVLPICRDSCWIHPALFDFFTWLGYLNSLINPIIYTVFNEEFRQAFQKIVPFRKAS
Sequence of MLNR motilin receptor TANGO construct (O43193 whole entry): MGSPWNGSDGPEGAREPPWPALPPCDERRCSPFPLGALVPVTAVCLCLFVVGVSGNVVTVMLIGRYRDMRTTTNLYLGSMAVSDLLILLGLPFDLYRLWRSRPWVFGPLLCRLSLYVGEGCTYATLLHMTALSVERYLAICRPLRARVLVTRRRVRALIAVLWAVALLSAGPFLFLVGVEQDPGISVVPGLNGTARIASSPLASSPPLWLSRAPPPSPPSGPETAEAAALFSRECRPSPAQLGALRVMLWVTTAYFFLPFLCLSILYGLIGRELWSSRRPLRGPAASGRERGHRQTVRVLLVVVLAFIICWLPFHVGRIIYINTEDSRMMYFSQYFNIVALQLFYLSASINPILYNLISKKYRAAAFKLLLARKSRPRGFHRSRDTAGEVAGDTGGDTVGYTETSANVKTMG
Sequence of MRGPRX4 orphan GPCR (Q96LA9 whole entry): as the sequence (Q96LA9 whole entry) above
Sequence of MRGPRX3 (Q96LB0 whole entry): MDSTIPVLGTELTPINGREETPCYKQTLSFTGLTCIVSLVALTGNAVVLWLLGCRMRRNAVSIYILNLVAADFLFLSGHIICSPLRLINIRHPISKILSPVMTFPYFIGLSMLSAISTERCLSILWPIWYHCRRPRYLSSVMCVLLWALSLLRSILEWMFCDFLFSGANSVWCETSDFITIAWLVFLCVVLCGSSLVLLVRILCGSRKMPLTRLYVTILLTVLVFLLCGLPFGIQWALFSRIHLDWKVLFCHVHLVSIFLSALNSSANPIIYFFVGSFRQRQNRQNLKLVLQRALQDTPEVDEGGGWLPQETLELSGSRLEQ

Molecule: CN1CCC(=C2c3ccccc3CC(=O)c3sccc32)CC1 [ketotifen]
- activity in the TANGO assay at MRGPRX2 [1]: showed activity

Molecule: CN1CCC(=C2c3ccccc3CCc3sccc32)CC1 [pizotyline]
- activity in the TANGO assay at MRGPRX2 [1]: showed activity

Molecule: BAM8-22
- calcium mobilization response [2]: concentration-dependent responses

Molecule: COc1cccc(OC)c1-c1cc(C(=O)NC2(C(=O)O)C3CC4CC(C3)CC2C4)nn1-c1ccnc2cc(Cl)ccc12 (centres unmarked) [SR48692]
- agonist activity at NTSR2 neurotensin receptors [3]: agonists

Molecule: CC(C)[C@H]1CC[C@H](C(=O)N[C@H](Cc2ccccc2)C(=O)O)CC1 [Nateglinide, nateglinide]
- selectivity among the 91 targets tested ([4]; NCC-1 screen): apparently selective
- increase in luminescence over basal levels [5]: 45 fold
- activity when cAMP was measured at MRGPRX4 [6]: exceedingly modest activity at high concentrations
- activity when cAMP was measured at MRGPRX1 [7]: inactive
- activity when cAMP was measured at MRGPRX2 [8]: inactive
- activity when cAMP was measured at MRGPRX3 [9]: inactive
- inhibition of the cAMP response to isoproterenol [10]: inability
- calcium mobilization response [11]: concentration-dependent responses

Molecule: CNCCC(Oc1ccc(C(F)(F)F)cc1)c1ccccc1 (centres unmarked) [Fluoxetine, fluoxetine]
- agonist activity at SSTR3 in follow-up assays ([12]; follow-up assays (data not shown)): not confirmed
- agonist activity at the SSTR3 somatostatin receptor ([12]; initial PRESTO-TANGO screen): modest agonist activity

Molecule: β-arrestin2-TEV fusion (from UniProt P32121 1-409) (natural protein)
- fold response above baseline [13]: 184 fold

Molecule: CC(C)C[C@H](NC(=O)[C@@H](O)[C@H](N)Cc1ccccc1)C(=O)O [bestatin]
- number of targets with > 2-fold increase in luminescence ([4]; of 91 targets tested): 59
- percent of targets with > 2-fold increase in luminescence ([4]; of 91 targets tested): 65%

Molecule: CC(C)[C@@H](CN1CC[C@@](C)(c2cccc(O)c2)[C@@H](C)C1)NC(=O)[C@H]1Cc2ccc(O)cc2CN1 [JDTic]
- activity in the TANGO assay at MRGPRX2 [1]: significant activity

Molecule: COc1ccc2c(c1)[C@]13CCCC[C@@H]1[C@H](C2)N(C)CC3 [dextromethorphan]
- activity in the TANGO assay at MRGPRX2 [1]: showed activity
- concentration-dependent activity at MRGPRX2 by PI hydrolysis [14]: confirmed

Molecule: CN1CCN(C2=Nc3cc(Cl)ccc3Nc3ccccc32)CC1 [clozapine]
- effect of pre-exposure on responses to the agonist LSD [15]: little or no effect
- effect of pre-exposure on responses to the agonist LSD [16]: little or no effect

Molecule: CN1CC[C@]23CCCC[C@H]2[C@H]1Cc1ccc(O)cc13 [levorphan]
- activity in the TANGO assay at MRGPRX2 [1]: showed activity

Molecule: Oc1ccc(/C=C/c2cc(O)cc(O)c2)cc1 [resveratrol]
- number of targets with greater than 2-fold reduction in luminescence ([4]; of 91 targets tested): 70
- percent of targets with greater than 2-fold reduction in luminescence ([4]; of 91 targets tested): 77%

Molecule: SR142948
- agonist activity at NTSR2 neurotensin receptors [3]: agonists

Molecule: COC(=O)[C@@H]1C[C@H](OC(=O)CSC#N)C(=O)[C@H]2[C@@]1(C)CC[C@H]1C(=O)O[C@H](c3ccoc3)C[C@]21C [RB64]
- activity in the TANGO assay at MRGPRX2 [1]: significant activity

Molecule: C[C@@H]1CN([C@H]2CC[C@](C#N)(c3ccc(F)cc3)CC2)CC[C@]1(C(=O)O)c1ccccc1 [levocabastine]
- antagonism of SR48692- or SR142948-induced arrestin recruitment responses ([3]; NTSR2-transfected cells, pre-incubation before agonist): antagonists

Molecule: CCN(CC)C(=O)[C@@H]1C=C2c3cccc4[nH]cc(c34)C[C@H]2N(C)C1 [LSD, lysergic acid diethylamide]
- activity at the D4 dopamine receptor [17]: displayed activity
- number of tested targets with activity [18]: 15
- activity at the D5 dopamine receptor [19]: displayed activity

Molecule: CN1CCC(=C2c3ccccc3C=Cc3ccccc32)CC1 [cyproheptadine]
- activity in the TANGO assay at MRGPRX2 [1]: showed activity

Molecule: COC(=O)C[C@](O)(CCCC(C)(C)O)C(=O)O[C@@H]1C(OC)=C[C@]23CCCN2CCc2cc4c(cc2[C@H]13)OCO4 [homoharringtonine]
- number of targets with greater than 2-fold reduction in luminescence ([4]; of 91 targets tested): 58
- percent of targets with greater than 2-fold reduction in luminescence ([4]; of 91 targets tested): 64%

B1: CX3CL1: ligand of the CX3CR1 chemokine receptor (protein)
chain: QHHGVTKCNITCSKMTSKIPVALLIHYQQNQASCGKRAIILETRQHRLFCADPKEQWVKDAMQHLDRQAAALTRNGGTFEKQIGEVKPRTTPAAGGMDESVVLEPEATGESSSLEPTPSSQEAQRALGTSPELPTGVTGSSGTRLPPTPKAQDGGPVGTELFRVPPVSTAATWQSSAPHQPGPSLWAEAKTSEAPSTQDPSTQASTASSPAPEENAPSEGQRVWGQGQSPRPENSLEREEMGPVPAHTDAFQDWGPGSMAHVSVVPVSSEGTPSREPVASGSWTPKAEEPIHATMDPQRLGVLITPVPDAQAATRRQAVGLLAFLGLLFCLGVAMFTYQSLQGCPRKMAGEMAEGLRYIPRSCGSNSYVLVPV
- EC50 [20]: 0.34 nM

Source: article PMC4424118 (Nature structural & molecular biology, 2015)
